Data reported in ChEMBL document CHEMBL1154046, “Synthesis of some urea and thiourea derivatives of 3-phenyl/ethyl-2-thioxo-2,3-dihydrothiazolo[4,5-d]pyrimidine and their antagonistic effects on haloperidol-induced catalepsy and oxidative stress in mice” (2009).

What was measured:
Mus musculus [1] = experiment: Inhibition of haloperidol-induced catalepsy in Swiss albino mouse assessed as time elapsed until release of forepaw from bar at 100 mg/kg, […] 30 min prior to haloperidol challenge measured after 30 mins by bar test; format: functional; conditions: route intraperitoneal, in the assay text read “ip” for “po”
Summary of the method: (§1)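 Adult male pathogen-free Swiss albino mice (18–25 g), n = 5 per group, each used once. Compounds at 100 mg/kg i.p. were given as a suspension in 0.5% gum acacia 30 min before haloperidol 5 mg/kg i.p. Forepaws were placed on a horizontal bar 9 cm high, and descent time was recorded every 30 min for 3 h. Testing ran at 23 ± 1 °C under 20 lux. Values are mean ± S.E.M.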

Brain [2] = experiment: Antioxidant activity against GSH in haloperidol-stimulated Swiss albino mouse brain assessed as reduced glutathione level per gm of tissue (Rvb= 6.753 +/- 0.15 ug); format: functional
Mus musculus [3] = experiment: Inhibition of haloperidol-induced catalepsy in Swiss albino mouse at 100 mg/kg, […] 30 min prior to haloperidol challenge by bar test relative to haloperidol control; format: functional; conditions: route intraperitoneal, in the assay text read “ip” for “po”
Summary of the method: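 Mice received compound at 100 mg/kg i.p. (in 0.5% gum acacia) 30 min before haloperidol 5 mg/kg i.p., n = 5. The bar test was run every 30 min over 3 h, and descent times were summed as CDT [3 h]. Haloperidol CDT minus vehicle CDT was set as 100% catalepsy, and % inhibition was calculated against it.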

Mus musculus [4] = experiment: Inhibition of haloperidol-induced catalepsy in Swiss albino mouse assessed as time elapsed until release of forepaw from bar at 100 mg/kg, […] 30 min prior to haloperidol challenge measured after 120 mins by bar test; format: functional; conditions: route intraperitoneal, in the assay text read “ip” for “po”; summary of the method: as §1
Mus musculus [5] = experiment: Inhibition of haloperidol-induced catalepsy in Swiss albino mouse assessed as time elapsed until release of forepaw from bar at 100 mg/kg, […] 30 min prior to haloperidol challenge measured after 60 mins by bar test; format: functional; conditions: route intraperitoneal, in the assay text read “ip” for “po”; summary of the method: as §1
Mus musculus [6] = experiment: Inhibition of haloperidol-induced catalepsy in Swiss albino mouse assessed as time elapsed until release of forepaw from bar at 100 mg/kg, […] 30 min prior to haloperidol challenge measured after 90 mins by bar test; format: functional; conditions: route intraperitoneal, in the assay text read “ip” for “po”; summary of the method: as §1
Brain [7] = experiment: Antioxidant activity in haloperidol-stimulated Swiss albino mouse brain assessed as oxidized glutathione peroxidase level per g of protein (Rvb= 0.765+/- 0.13 U); format: functional
Mus musculus [8] = experiment: Inhibition of haloperidol-induced catalepsy in Swiss albino mouse assessed as time elapsed until release of forepaw from bar at 100 mg/kg, […] 30 min prior to haloperidol challenge measured after 150 mins by bar test; format: functional; conditions: route intraperitoneal, in the assay text read “ip” for “po”; summary of the method: as §1
Mus musculus [9] = experiment: Inhibition of haloperidol-induced catalepsy in Swiss albino mouse assessed as time elapsed until release of forepaw from bar at 100 mg/kg, […] 30 min prior to haloperidol challenge measured after 180 mins by bar test; format: functional; conditions: route intraperitoneal, in the assay text read “ip” for “po”; summary of the method: as §1
Brain [10] = experiment: Antioxidant activity in haloperidol-stimulated Swiss albino mouse brain assessed as superoxide dismutase level per mg of protein (Rvb= 0.941+/- 0.15 U); format: functional
Brain [11] = experiment: Antioxidant activity against lipid peroxidation in haloperidol-stimulated Swiss albino mouse brain assessed as malonaldehyde level per mg of protein by lipid peroxidation assay (Rvb= 5.521 +/- 0.23 nmol); format: functional, tissue-based
Summary of the method: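 Compound was given 30 min before haloperidol 5 mg/kg i.p. Brain was homogenized in 50 mM Tris-HCl pH 7.4. Homogenate was mixed with SDS, acetic acid and 0.8% TBA, heated 1 h at 95 °C, and extracted into n-butanol/pyridine (15:1). Upper-layer A532 was converted to MDA using ε 1.56 × 10⁵, and protein was measured by Lowry. Results are nmol MDA/mg protein, n = 5.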

SMILES	descent time (Mus musculus [1])	Activity (Brain [2])	inhibition (INH) (Mus musculus [3])	catalepsy descent time (Mus musculus [4])	Catalepsy time (forepaw descent time) (Mus musculus [5])	catalepsy descent time (Mus musculus [6])	Activity (Brain [7])	Time to forepaw release from bar (Mus musculus [8])	Catalepsy duration (time to release forepaw from bar) (Mus musculus [9])	Activity (Brain [10])	Activity (Brain [11])
COc1ccccc1NC(=O)Nc1ncnc2c1sc(=S)n2-c1ccccc1	0.433 min	14.362 µg	23.4%	1.48 min	0.817 min	0.95 min	1.134 U	1.38 min	1.57 min	1.992 U	3.2 nmol
CCn1c(=S)sc2c(NC(=O)Nc3ccccc3OC)ncnc21	0.583 min	14 µg	29.3%	1.5 min	0.517 min	0.667 min	1.54 U	2.25 min	2.62 min	1.81 U	2.81 nmol
CCn1c(=S)sc2c(NC(=S)Nc3ccccc3OC)ncnc21	0.3 min	11.672 µg	23.7%	1.25 min	0.25 min	0.883 min	1.331 U	1.62 min	2.4 min	1.866 U	3.12 nmol
COc1ccccc1NC(=S)Nc1ncnc2c1sc(=S)n2-c1ccccc1	0.417 min	14.2 µg	28.5%	1.8 min	0.733 min	1.3 min	1.6 U	1.87 min	1.82 min	2.35 U	2.75 nmol
